Screening results deposited in PubChem by several laboratories.
Sampled rows, rich in hits. Any-hit rate of the full collection: about 1.6%.
DNA FID counter: fluorescent intercalator displacement, NS3 helicase counter-screen; DNA fluorescent intercalator displacement, fluorescence; inhibition, % at 7.9 µM; actives 0.17% (n = 290,000); AID 1845; in the data active = inhibition above about 37%;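 note: 0% = vehicle and 100% = reference compound; higher means more ethidium bromide displaced from hairpin DNA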
RAD52 inh: RAD52 (human) annealing inhibition | actives 0.46% (n = 360,000) | P43351 | inhibition, % at 18.7 µM | recombinant RAD52 DNA annealing, FRET fluorescence;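 active = every replicate showing at least 50% inhibition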
Apaf-1 inh: human Apaf-1 inhibition; reconstituted apoptosome caspase-3 activity, DEVD-Rh110 fluorescence; inhibition, % at 20 µM; actives 0.71% (n = 330,000); AID 489030; active = inhibition of at least 40% at 20 µM;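 note: plate controls were DMSO wells for no effect and DEVD-CHO caspase inhibitor wells for full effect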
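detection = Rh110 fluorescence intensity | test system = biochemical Apaf-1 apoptosome reconstitution | also added = cytochrome c and DEVD-Rh110 substrate | schedule = 30 min plus 50 min, RT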
UBC13 inh: human UBC13 polyubiquitination inhibition; P61088; UBC13 polyubiquitin chain formation, TR-FRET; inhibition, % at 20 µM; actives 0.47% (n = 330,000); AID 485273; in the data active = inhibition above about 45%, passing the limit was not always enough
RAD54 branch: inhibitors of human RAD54 branch migration. RAD54 Holliday junction branch migration, FAM/BHQ fluorescence. actives 0.14% (n = 360,000). inhibition, % at 10.4 µM. AID 602329. Q92698;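 active = mean normalized replicate activity at least 40 and at least half of replicates scoring 40 or more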;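 note: 0% = median of neutral control wells and 100% = median of positive control wells; inhibitors cause a drop in the FAM fluorescence signal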
Target sequence (Q92698 whole entry, looked up): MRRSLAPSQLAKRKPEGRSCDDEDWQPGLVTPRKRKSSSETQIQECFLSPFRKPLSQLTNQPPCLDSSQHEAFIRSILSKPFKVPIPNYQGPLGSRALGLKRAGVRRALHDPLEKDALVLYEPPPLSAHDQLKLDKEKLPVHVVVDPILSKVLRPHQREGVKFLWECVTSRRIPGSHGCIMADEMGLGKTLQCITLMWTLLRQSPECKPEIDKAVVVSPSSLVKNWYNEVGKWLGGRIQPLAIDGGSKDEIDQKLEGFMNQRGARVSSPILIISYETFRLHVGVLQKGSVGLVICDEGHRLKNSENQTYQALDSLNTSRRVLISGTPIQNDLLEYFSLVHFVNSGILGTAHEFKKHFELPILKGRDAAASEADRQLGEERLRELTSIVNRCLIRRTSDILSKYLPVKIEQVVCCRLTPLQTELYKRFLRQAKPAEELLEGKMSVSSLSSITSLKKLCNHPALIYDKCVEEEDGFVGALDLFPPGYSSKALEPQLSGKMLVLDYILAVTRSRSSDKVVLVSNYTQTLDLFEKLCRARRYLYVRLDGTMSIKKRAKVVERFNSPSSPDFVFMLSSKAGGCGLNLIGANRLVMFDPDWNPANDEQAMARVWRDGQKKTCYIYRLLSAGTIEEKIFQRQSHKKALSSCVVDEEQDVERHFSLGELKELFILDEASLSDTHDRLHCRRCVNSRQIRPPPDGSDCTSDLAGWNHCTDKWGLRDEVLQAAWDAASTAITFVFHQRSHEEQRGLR
Neddylation inh: cullin neddylation inhibition; P61081+Q13564; TR-FRET cullin neddylation, biochemical; calls only at 25 µM; actives 0.58% (n = 360,000); AID 651699; in the data active = inhibition above about 36%
Casp3 UBC13 ctr: counter-screen for UBC13 inhibitors: human caspase-3 inhibition | shares compounds with UBC13 inh | Recombinant caspase-3, Caspase-Glo 3/7 luminescence, 60 min | inhibition, % at 20 µM | actives 4% (n = 1,400) | AID 488856;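 active = mean inhibition across replicates above about 26%, limit read from the data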;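 note: plate controls were DMSO with caspase-3 for no effect and DMSO wells lacking enzyme for full effect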
UBC13 conf: human UBC13 polyubiquitin inhibition, confirmed. shares compounds with UBC13 inh. UBC13 polyubiquitination, TR-FRET, biochemical. inhibition, % at 10 µM. actives 68% (n = 1,400). AID 488859; in the data active = inhibition above about 45%
* marks the source's active call; other numbers are inactive results; i = inactive; ? = inconclusive; . = not tested or not shown; + = active, no number.

SMILES	DNA FID counter	RAD52 inh	Apaf-1 inh	UBC13 inh	RAD54 branch	Neddylation inh	Casp3 UBC13 ctr	UBC13 conf
O=C(CCCCCN1C(=O)c2cccc3cccc(c23)C1=O)NCc1cccnc1	-14	-9	-6	76*	6	i	-3	58*
CCCC[C@H](CN[C@@H](CNC)[C@H](C)CC)NCCC12CCC(CC1)C2	32	4	7	48*	7	i	-3	30
Cc1ccc(-c2nnc3c(C(F)(F)F)nc4ccccc4n23)cc1	-1	.	1	52*	.	i	-4	?
CC(=O)Nc1ccc(S(=O)(=O)NNC(=O)C(=O)NNc2ccccn2)cc1	-8	-6	-12	58*	-11	i	3	95*
C#CCOCCOCCOCCNc1nc(N2CCOCC2)nc(N2CCN(C(=O)CCCCCCCCCCNC(=O)[C@@H]([C@H](C)O)n3cc(C)nn3)CC2)n1	.	-6	-4	7	-9	i	.	.
CCOC(=O)N1CCN(C(=O)C(=O)Nc2sc3c(c2C(N)=O)CC(C)(C)OC3)CC1	-47	-17	-5	63*	.	i	-2	90*
C/C=C/c1ccc([C@H]2[C@@H](CO)N(CC3CC3)[C@@H]2CN(C(C)=O)C(C)C)cc1	.	-3	.	.	.	.	.	.
CCC(=O)N(C)C[C@H]1Oc2ncc(-c3ccccc3C)cc2C(=O)N([C@@H](C)CO)C[C@@H]1C	.	6	.	.	-6	.	.	.
C#CCOCCOCCOCCNc1nc(N2CCN(C(=O)[C@H]([C@@H](C)CC)n3cc([C@@H](N)Cc4ccc(O)cc4)nn3)CC2)nc(N2CCN(C(=O)[C@H](CCCCN)n3cc([C@@H](N)C(C)CC)nn3)CC2)n1 (stereo not given in full)	43*	.	22	67*	-6	i	-4	50*
CCOC(=O)c1c(COc2ccccc2)oc2ccc(O)cc12	-4	.	-3	21	.	.	.	.
CN(C)C(=O)[C@H]1[C@H](CO)[C@H]2Cn3c(ccc(-c4ccccc4F)c3=O)[C@@H]1N2C	.	-7	.	.	-5	.	.	.
CO[C@@H]1CN(C)C(=O)c2ccc(NC(=O)C3CC3)cc2OC[C@H](C)N(Cc2ccc(F)cc2)C[C@H]1C	.	-3	.	.	5	.	.	.
CCOC(=O)c1cnc2c(C)c(C)ccc2c1NCCN1CCOCC1	15	0	2	-8	20	i	.	.
C#CCOCCOCCOCCNc1nc(N2CCN(C(=O)[C@H]([C@@H](C)CC)n3cc([C@@H](N)Cc4ccc(O)cc4)nn3)CC2)nc(N2CCN(C(=O)[C@H]([C@@H](C)CC)n3cc([C@@H](N)Cc4ccc(O)cc4)nn3)CC2)n1	36	-4	30	54*	2	i	-3	40
O=C(OCc1nc2scc(-c3ccccc3)c2c(=O)[nH]1)c1cc([N+](=O)[O-])ccc1Cl	-3	-29	22	46*	.	i	2	-3
CCC1CCCCN1CCCNC(=O)C1CCN(c2ncnc3c2nc2n3CCCCC2)CC1 (stereo not given)	3	6	9	53*	-8	i	-4	63*
CCCN1C[C@@H](C)[C@@H](OC)CN(C)C(=O)c2ccc(NS(=O)(=O)c3ccccc3)cc2OC[C@@H]1C	.	1	.	.	2	.	.	.
CC(=O)c1ccccc1OCC(O)CN1CCN(CCN2C(=O)c3cccc4cccc(c34)C2=O)CC1 (stereo not given)	12	24	-7	54*	.	i	-2	60*
C[C@H]1CCCCO[C@H](CN(C)Cc2ccc(Cl)c(Cl)c2)[C@@H](C)CN([C@@H](C)CO)C(=O)c2cc(NC(=O)CCC(F)(F)F)ccc2O1	.	-182	.	.	5	.	.	.
COc1ccc(-c2noc(CCC(=O)N3CCN(c4ccc(C(F)(F)F)cc4)CC3)n2)cc1	.	-11	17	.	-4	i	.	.
C#CCOCCOCCOCCNc1nc(N2CCN(C(=O)[C@H](CCC(=O)O)n3cc(C(N)CC(C)C)nn3)CC2)nc(N2CCN(C(=O)[C@H](Cc3cc4ccccc4[nH]3)n3cc(C(N)CC(C)C)nn3)CC2)n1 (stereo not given in full)	19	.	-3	2	-3	i	.	.
O=C(NCCCn1ccnc1)C1CCN(S(=O)(=O)c2cc([N+](=O)[O-])ccc2Cl)CC1	.	27	23	82*	.	i	-1	64*
COCCN(C(=O)COC(=O)/C=C/c1ccc(SC)cc1)c1c(N)n(Cc2ccccc2)c(=O)[nH]c1=O	.	-10	.	.	-1	.	.	.
Cc1ccc2nc(N(CCCN(C)C)C(=O)c3sc4ccccc4c3Cl)sc2c1	1	.	3	49*	37	i	-4	64*
COCCNC(=O)C[C@H]1C[C@@H]2c3cc(NS(=O)(=O)c4ccccc4)ccc3O[C@@H]2[C@@H](CO)O1	.	-4	.	.	0	.	.	.
SMILES	DNA FID counter	RAD52 inh	Apaf-1 inh	UBC13 inh	RAD54 branch	Neddylation inh	Casp3 UBC13 ctr	UBC13 conf
Cc1c(Br)c(C(=O)NNC(=O)c2ccc(C(C)(C)C)cc2)nn1C	-15	5	-24	56*	.	i	0	57*
CO[C@@H]1CN(C)C(=O)c2ccc(NS(=O)(=O)c3ccccc3)cc2OC[C@@H](C)N(Cc2cccnc2)C[C@H]1C	.	-2	.	.	-12	.	.	.
COc1nc(Nc2cccc(F)c2)nc(OC)n1	-6	-5	-6	-5	0	i	.	.
O=C1c2cccc3cccc(c23)C(=O)N1CCN1CCN(CC(O)COc2ccc3ccccc3c2)CC1 (stereo not given)	0	-8	18	105*	43	i	-2	112*
NCCCC[C@@H]1NC(=O)c2cc([N+](=O)[O-])cc(I)c2SC[C@@H](C(N)=O)NC(=O)[C@H](Cc2ccc(O)cc2)NC1=O	7	.	6	59*	-1	i	0	81*
COCCCn1c(N)c(-c2nc3ccccc3n2C)c2nc3ccccc3nc21	-6	.	-2	62*	-16	.	-1	59*
COCCNC(=S)N=Nc1c(O)[nH]c2ccc([N+](=O)[O-])cc12	-1	-8	-5	89*	-16	i	1	96*
O=C1Nc2cc(C(=O)NCCCN3CCCC3)ccc2S/C1=C/c1ccccc1F	27	26	18	36	10	i	.	.
Oc1ccc(Cl)cc1Nc1nc(NCC2CCCO2)c2ccccc2n1 (stereo not given)	.	1	24	53*	0	i	-1	67*
CCOC(=O)CCc1nc2ccccc2[nH]1	0	-14	-19	-3	-5	i	.	.
O=C(NNC(=O)C1CCN(S(=O)(=O)c2ccc(Cl)cc2)CC1)c1ccc(S(=O)(=O)N2CCCCC2)cc1	-13	0	6	56*	.	i	7	52*
C[C@H](CO)N1C[C@H](C)[C@@H](CN(C)CC2CCCC2)Oc2cc(Br)ccc2S1(=O)=O	.	11	.	.	-1	.	.	.
COc1ccccc1NS(=O)(=O)c1cccc(C(=O)N/N=C/c2c(CO)cnc(C)c2O)c1	.	-134	-3	72*	-7	+	1	19
COc1ccc(NC(=S)NNC(=O)c2nnn(-c3ccccc3)c2C)cc1	-11	-19	3	59*	.	i	-2	82*
Cc1ccc(S(=O)(=O)Nc2ccc3c(c2)C(=O)N([C@@H](C)CO)C[C@@H](C)[C@H](CN(C)S(=O)(=O)c2cn(C)cn2)OCCCC[C@@H](C)O3)cc1	.	-20	.	.	-1	.	.	.
COc1ccc(C2=Cc3ccccc3C(CC(=O)C3CC3)N2c2ccc(C#CCCO)cc2)cc1 (stereo not given)	.	-17	.	.	.	.	.	.
C[C@@H]1CN([C@@H](C)CO)C(=O)c2cc(-c3ccccc3)cnc2O[C@@H]1CN(C)C(=O)Cc1cccnc1	.	-7	.	.	8	.	.	.
O=C(C[C@@H]1CC[C@@H](NC(=O)c2ccc(F)cc2)[C@@H](CO)O1)NCc1ccncn1	.	-9	.	.	0	.	.	.
